Assay results from different studies.
Each line is one published result; the experiments were not run side by side.
Target: Serine/threonine-protein kinase Nek3 (NEK3, Homo sapiens, UniProt P51956)
Residues used in one study (P51956 1-506): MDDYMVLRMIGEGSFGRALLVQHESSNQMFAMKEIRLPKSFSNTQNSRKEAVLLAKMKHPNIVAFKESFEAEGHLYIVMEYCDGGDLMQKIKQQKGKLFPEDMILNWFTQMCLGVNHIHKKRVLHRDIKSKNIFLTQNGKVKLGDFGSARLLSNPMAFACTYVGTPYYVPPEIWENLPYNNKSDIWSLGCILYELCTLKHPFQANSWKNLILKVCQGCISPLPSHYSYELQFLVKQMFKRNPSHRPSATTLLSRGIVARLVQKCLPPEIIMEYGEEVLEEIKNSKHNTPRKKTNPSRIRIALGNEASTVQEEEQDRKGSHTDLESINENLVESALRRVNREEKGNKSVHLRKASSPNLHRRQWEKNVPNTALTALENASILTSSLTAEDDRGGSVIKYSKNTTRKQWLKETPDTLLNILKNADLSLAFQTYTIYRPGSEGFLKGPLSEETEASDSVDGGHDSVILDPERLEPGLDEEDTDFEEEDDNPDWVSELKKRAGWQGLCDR

COc1cccc2c(NCc3ccccc3)nc(-n3c(N)nc4ccccc43)nc12 — inhibition (target engagement in cells, inhibitor, chemoproteomics; 20 mM): 2.9%
CO[C@@H](C)c1c(Nc2ccc([C@@H](N(C)C(=O)C3CCS(=O)(=O)CC3)C(F)(F)F)cc2)cnc2cc(Cl)nn12 — remaining binding (cell-free assay, competition with immobilised ligand; 1 µM): 61%
CC(C)(O)[C@H]1CC[C@H](Nc2ccc3ncc(-c4cccc(C(F)(F)F)c4)n3n2)CC1 — remaining activity (enzyme activity, inhibitor; 1 µM): 91%
O=C(Nc1cnn(-c2csc(C(=O)NC3COC3)c2)c1)Nc1ccccc1Cl — remaining activity (enzyme activity, inhibitor; 5 µM): 103%
O=C1Nc2ccc(Cl)cc2C1=Cc1cc(Cl)c(O)c(Cl)c1 — remaining signal (cell-free assay; 0.5 µM): 94%
CNC(=O)c1ccc(Nc2ncc(C(F)(F)F)c(NCc3nccnc3N(C)S(C)(=O)=O)n2)cc1 — remaining binding (cell-free assay, competition with immobilised ligand; 0.1 µM): 100%
Cn1cnc(Br)c1C1=CN(c2ncnc3[nH]cnc23)CCS1 — inhibition (enzyme activity, inhibitor, radiometric; 2 µM): 79.9%
CN(C)C(=O)Cn1cc(-c2nc([C@@](C)(c3ccc(-c4cnc(N)nc4)cc3)C3CC3)no2)cn1 — remaining binding (cell-free assay, competition with immobilised ligand; 1 µM): 87%
CC(C)(C)c1nc2c(s1)c1nc(N)ncc1c1ccc(NS(=O)(=O)c3c(F)cccc3F)c(F)c12 — remaining activity (enzyme activity, inhibitor, radiometric; 1 µM): 118%
CCCOc1ccc(OC)c(F)c1C(=O)c1ccc(C(=O)N[C@@H]2CNC[C@H]2NC(=O)c2ccc3[nH]ncc3c2)cc1 — remaining activity (enzyme activity, inhibitor; 10 µM): 101%
C[C@H](c1ccnc(Nc2nc3ccc(-c4cc(N(C)C)ncn4)cc3[nH]2)c1)N1CCN(C(=O)CC(F)(F)F)CC1 — remaining binding (cell-free assay, competition with immobilised ligand; 0.1 µM): 100%
CN1CC(Oc2cnc(C#N)cc2-c2ccn3nc(NC(=O)C4CC4)cc3c2)C1 — inhibition (enzyme activity, inhibitor; 1 µM): 12%
c1ccc(CNc2nc(N3CCOc4ccccc43)nc3c2CCCC3)cc1 — inhibition (target engagement in cells, inhibitor, chemoproteomics; 20 mM): 5.9%
Cc1ccc(Nc2nccc(N(C)c3ccc4c(C)n(C)nc4c3)n2)cc1S(N)(=O)=O — remaining activity (enzyme activity, inhibitor; 0.5 µM): 94.2%
CCCCN(CCCC)C(=O)CN1C[C@@H](c2cc(OC)c3c(c2)OCO3)[C@H](C(=O)O)[C@H]1CC(C)(C)CCC — remaining binding (cell-free assay, competition with immobilised ligand; 1 µM): 72.9%
O=C(Nc1cnn(-c2csc(C(=O)NC3COC3)c2)c1)Nc1c(F)cccc1Cl — remaining activity (enzyme activity, inhibitor; 5 µM): 87.2%
CS(=O)(=O)N1CCCC(NC(=O)[C@H](CCC2CCCCC2)NC(=O)c2ccc(CNC(=O)c3cnc4ccccn34)cc2)C1 (stereo partly drawn) — remaining binding (cell-free assay, competition with immobilised ligand; 0.1 µM): 100%
O=C1NC(=O)c2cc(Nc3ccc(F)cc3)c(Nc3ccc(F)cc3)cc21 — remaining signal (cell-free assay; 0.5 µM): 99.1%
